This note sets out measurements from the RNAGym collection of RNA variant scans (doi:10.1101/gad.245936.114).

Variants at the floor of the assay were thinned out.

Sequences and labels used below:
B1: tRNA (parent)
chain: CUCUCGGUAGCCAAGUUGGUUUAAGGCGCAAGACUUUAAUUUAUCACUACGAAAUCUUGAGAUCGGGCGUUCGACUCGCCCCCGGGAGAUUUUUUCCUCGAGCAA

Variants of B1 are the subject of the data set. Briefly: nonsense suppression (GFP-seq) (ratio to wild type); higher = more function; SUP4oc tRNA, yeast GFP reporter sort-seq. In a few lines:
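Each variant's nonsense suppression (GFPSEQ) is a cell-share-weighted bin median GFP/RFP relative to the unmutated parent tRNA. Yeast with genome-integrated tRNA variants from a ~3% random-mutation library, a galactose-driven GFP ochre reporter and RFP were grown in raffinose/galactose medium with 80 mg/L adenine, then sorted into GFP/RFP bins for Illumina sequencing. Variants needed ≥100 reads and ≥30 cells.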
Take CUCUCGGUAGCCAAGUUGGUUUGAGGCGCAAGACUUUAAUUUAUCACUACGAAAUCUUGGGAUCGGGCGUUCGACUCGCCCCCGGGAGAUUUUUUCCUCGAGCAA: the nonsense suppression is 0.0474. Turning to CUCUCGGUAGCCAAGUUGGUUUGAGGCGCAAGACUUUAAUUUAUCACUACGAAAUCUUGAGAUCGGGCGUUCGACUCGCCCCCGUGAGAUUUUUUCCUCGAGCAA, the nonsense suppression worked out at 0.0779. Turning to CUCUCGGUAGCCAAGUUGGUUUUAGGCGCAAGAUGUUAAUUUAUCACUACGAAAUCUUGAGAUCGGGCGUUCGACUCGCCCCCGGGAGAUUUUUUCCUCGAGCAA, the nonsense suppression is ≤ 0.026. On to CUCUCGGUAGCCAAGUUGGUUUUAGGCGCAAGACUUUAAUUUAUCACUACGAAAUCUUGAGAACGGGCGUUCGACUCGCCCCCGGGAGAUUUUUUCCUCGAGCAA, for which the nonsense suppression is 0.207.

On to CUCUCGGUAGCCAAGUUGGUUUGAGGCGCAAGACUUUAAUUUAUCACUACGAAAUAUUGAGAUGGGGCGUUCGCCUCGCCCCCGGGAGAUUUUUUCCUCGAGCAA, for which the nonsense suppression is ≤ 0.026. As for CUCUCGGUAGCCAAGUUGGUUUGAGGCGCAAGACUUUAAUUUAUCACUACGAAAUCUUGAGAUCGGACGUUCGACUCGCACCCGGGAGAUUUUUUCCUCGAGCAA, the nonsense suppression was ≤ 0.026. Regarding CUCUCGGUAGCCAAGUUGGUUUGAGGCGCAAGACUUUAAUUUAUCACUACGAAAUCUUGAGAUCGGGUGUUCGACUCGCCCCCGGGAGAUUUUUUCCUCGAGCAA, the nonsense suppression is 0.182.

CUCUCGGUAGCCAAGUUGGUUUGAGGCGCAAGACUUUAAUUUAUCACUACGAAAUCUUGAGAUCGGGCCUUCGACUCGCCCCCGGGAGAUUUUUUCCUCGAGCAA: the nonsense suppression was ≤ 0.026.

For the variant CUCUCGGUAGCCAAGUUGGUUUGAGGCGCAAGACUUUAAUUUAUCACUACGAAAUCUUCAGAUGGGGCGUUCGACUUACCCCCGGGAGAUUUUUUCCUCGAGCAA, the nonsense suppression was ≤ 0.026. For CUCUCGGUAGCCAAGUUGGUUUGAGGCGCAAGACUUUAAUUUAUCACUACGAAAUCUUCAGAUCGGGCGUUCGACUCGCCCCCGGGAGAUUUUUUCCUCGAGCAA, the nonsense suppression was ≤ 0.026. Consider CUCUCGGUAGCCAAGUUGGUUUGAGGCGUAAGACUUUAAUUUAUCACUACGAAAUCUUGAGAUCGGGCGUUCGACUCGCCCCCGGGAGAUUUUUUCCUCGAGCAA, for which the nonsense suppression came out at 0.142. As to CUCUCGGUAGCCAAGUUGGUUUACGGCGCUAGACUUUAAUUUAUCACUACGAACUCUGGAGAUCGGGCGUUCGAAUCGCCCCCGGGAGAUUUUUUCCUCGAGCAA, the nonsense suppression worked out at 0.783. On to CUCUCGGUAGCCAAGUUGGUUUUAGGCGCAAGACUUUAAUUUAUCACUACGAAAUCUUGAGAUCGGACGUUCGACUCGCCCCCGGGAGAUUUUUUCCUCGAGCAA, for which the nonsense suppression is ≤ 0.026. CUCUCGGUAGCCAAGUUGGUUUGAGGCGCAAGACUUUAAUUUAUCACUACGAAAUCUUGAGAUCGGGCGUUCGACUCGCCCCCUGUAGAUUUUUUCCUCGAGCAA: the nonsense suppression is ≤ 0.026. In the case of CUCUCGGUAGCCAAGUUGGUUUGAGGCGCAAGACUUUAAUUUAUCACUACGAAAUGUUGAGAUCAGGCGUGCGACUCGCCCCCGGGAGAUUUUUUCCUCGAGCAA, the nonsense suppression is ≤ 0.026. Regarding CUCUCGGUAGCCAAGUUGGUUUUAGGCGCAAGACUUUAAUUUAUCACUACGAAAUCUUGGGAUCGGGCGUUCGACUCGCCCCCGGGAGAUUUUUUCCUCGAGCAA, the nonsense suppression is 0.0537. Turning to CUCUCGGUAGCCAAGUUGGUUUGAGGCGCAAGAAUUUAAUUUAUCACUACGAAAUCUUGAGAUCGGGCGUUCGACUCGCCCCCGGGAGAUUUUUUCCUCGAGCAA, the nonsense suppression is ≤ 0.026. Turning to CUCUCGGUAGCCAAGUUGGUUUUAGGCGCAAUACUUUAAUUUAUCACUACGAAAUCUUGAGAGCGGGAGAUCGCCUCGCCCCCGGGAGAUUUUUUCCUCGAGCAA, the nonsense suppression was ≤ 0.026. In the case of CUCUCGGUAGCCAAGUUGGUUUUAGGCGCAAGACUUUAAUUUAUCACUACGAAAUCUUGAGCUCGGGCGUUCGACUCGCCCCCGGGAGAUUUUUUCCUCGAGCAA, the nonsense suppression is ≤ 0.026. Take CUCUCGGUAGCCAAGUUGGUUUGAGGCGCAAGACUUUAAUUUAUCACUACGAAAUCUUGAGAUCGGUCGUUCGACUCGCCCCCGGGAGAUUUUUUCCUCGAGCAA: the nonsense suppression is ≤ 0.026. With CUCUCGGUAGCCAAGUUGGUUUGAGGCGCAAGACUUUAAUUUAUCACUACGAAAUAUUGAGAGCGGGCGUUCGACUCGCCCCCGGGAGAUUUUUUCCUCGAGCAA, the nonsense suppression was ≤ 0.026. Turning to CUCUCGGUAGCCAAGUUGGUUUUAGGCCCAAGACUUUAAUUUAUCACUACGAAAUCUUGAGAUCGGGCGUUCGACUCGCCCCCGGGAGAUUUUUUCCUCGAGCAA, the nonsense suppression was ≤ 0.026.

As to CUCUCGGUAGCCAAGUUGGUUUGAGGCGCAAGACUUUAAUUUAUCACUACGAAAUCUUGAGAUCGGGCGCUCGACUCGCCCCCGGGAGAUUUUUUCCUCGAGCAA, the nonsense suppression was ≤ 0.026. As to CUCUCGGUAGCCAAGUUGGUUUUAGGCGCAACACUUUAAUUUAUCACUACGAAAUCCUGAGAUCGGGCGUUCGACUCGCCACCGGGAGAUUUUUUCCUCGAGCAA, the nonsense suppression was ≤ 0.026. On to CUCUCGGUAGCCAAGUUGGUUUUAGGCGCAAGACUUUAAUUUAUCACUACGAAAUCUUGAGAUCGGGCGUUCGACUCGCGCCCGGGAGAUUUUUUCCUCGAGCAA, for which the nonsense suppression was ≤ 0.026. Turning to CUCUCGGUAGCCAAGUUGGUUUUAGGCGCAGGACUUUAAUUUAUCACUACGAAAUCUUGAGAUCGGGCGUUCGACUCGCCCCCGGGAGAUUUUUUCCUCGAGCAA, the nonsense suppression is ≤ 0.026. Regarding CUCUCGGUAGCCAAGUUGGUUUUAGGCGCAAGACUUUAAUUUAUCACUACGAAAUCUUGAGAUCGGGCGUUCGAAUCGCCCCCGGGAGAUUUUUUCCUCGAGCAA, the nonsense suppression is ≤ 0.026.
